According to ChEMBL document CHEMBL4834428:

What was measured:
[1] = compound: N#Cc1ccccc1CN1CC(C(N)=O)Oc2ccccc21; assay: Uncompetitive inhibition of His6-tagged SIRT1 (unknown origin) expressed in Escherichia coli BL21 (DE3) assessed as change in Vmax at 1600 nM measured every 2 mins for 30 mins in presence of NAD+ and ATP by […] based Michaelis-Menten analysis (reference value: 860 to 1326 AU/min); conditions: Homo sapiens
Outline: (§1)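 Continuous assay, triplicates: 100 nM His6-SirT1 catalytic domain, ~270 nM FLucK529ac, inhibitor 100–1600 nM in sirtuin buffer 2 plus luciferase buffer (0.5 mM ATP, 0.5 mM luciferin, pH 7.8).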

[2] = substrate: N#Cc1ccccc1CN1CC(C(N)=O)Oc2ccccc21; conditions: Homo sapiens; dose 400.0 nM, time 30.0 min
[3] = compound: N#Cc1ccccc1CN1CC(C(N)=O)Oc2ccccc21; assay: Uncompetitive inhibition of His6-tagged SIRT1 (unknown origin) expressed in Escherichia coli BL21 (DE3) assessed as change in Vmax at 800 nM measured every 2 mins for 30 mins in presence of NAD+ and ATP by […] based Michaelis-Menten analysis (reference value: 860 to 1326 AU/min); conditions: Homo sapiens; outline: as §1
[4] = substrate: N#Cc1ccccc1CN1CC(C(N)=O)Oc2ccccc21; conditions: Homo sapiens; dose 200.0 nM, time 30.0 min
[5] = substrate: N#Cc1ccccc1CN1CC(C(N)=O)Oc2ccccc21; conditions: Homo sapiens; dose 400.0 nM, time 30.0 min; remark: listed apart in the source
[6] = substrate: N#Cc1ccccc1CN1CC(C(N)=O)Oc2ccccc21; conditions: Homo sapiens; dose 100.0 nM, time 30.0 min
[7] = substrate: N#Cc1ccccc1CN1CC(C(N)=O)Oc2ccccc21; conditions: Homo sapiens; dose 100.0 nM, time 30.0 min; remark: listed apart in the source
[8] = compound: N#Cc1ccccc1CN1CC(C(N)=O)Oc2ccccc21; assay: Uncompetitive inhibition of His6-tagged SIRT1 (unknown origin) expressed in Escherichia coli BL21 (DE3) assessed as change in Km at 800 nM measured every 2 mins for 30 mins in presence of NAD+ and ATP by […] based Michaelis-Menten analysis (reference value: 54.3 to 57.6 uM); conditions: Homo sapiens; outline: as §1
[9] = compound: N#Cc1ccccc1CN1CC(C(N)=O)Oc2ccccc21; assay: Uncompetitive inhibition of His6-tagged SIRT1 (unknown origin) expressed in Escherichia coli BL21 (DE3) assessed as change in Km at 1600 nM measured every 2 mins for 30 mins in presence of NAD+ and ATP by […] based Michaelis-Menten analysis (reference value: 54.3 to 57.6 uM); conditions: Homo sapiens; outline: as §1
[10] = substrate: N#Cc1ccccc1CN1CC(C(N)=O)Oc2ccccc21; conditions: Homo sapiens; dose 200.0 nM, time 30.0 min; remark: listed apart in the source

B1: NAD-dependent protein deacetylase sirtuin-1 (Homo sapiens), Q96EB6 (protein)
chain: MADEAALALQPGGSPSAAGADREAASSPAGEPLRKRPRRDGPGLERSPGEPGGAAPEREVPAAARGCPGAAAAALWREAEAEAAAAGGEQEAQATAAAGEGDNGPGLQGPSREPPLADNLYDEDDDDEGEEEEEAAAAAIGYRDNLLFGDEIITNGFHSCESDEEDRASHASSSDWTPRPRIGPYTFVQQHLMIGTDPRTILKDLLPETIPPPELDDMTLWQIVINILSEPPKRKKRKDINTIEDAVKLLQECKKIIVLTGAGVSVSCGIPDFRSRDGIYARLAVDFPDLPDPQAMFDIEYFRKDPRPFFKFAKEIYPGQFQPSLCHKFIALSDKEGKLLRNYTQNIDTLEQVAGIQRIIQCHGSFATASCLICKYKVDCEAVRGDIFNQVVPRCPRCPADEPLAIMKPEIVFFGENLPEQFHRAMKYDKDEVDLLIVIGSSLKVRPVALIPSSIPHEVPQILINREPLPHLHFDVELLGDCDVIINELCHRLGGEYAKLCCNPVKLSEITEKPPRTQKELAYLSELPPTPLHVSEDSSSPERTSPPDSSVIVTLLDQAAKSNDDLDVSESKGCMEEKPQEVQTSRNVESIAEQMENPDLKNVGSSTGEKNERTSVAGTVRKCWPNRVAKEQISRRLDGNQYLFLPPNRYIFHGAEVYSDSEDDVLSSSSCGSNSDSGTCQSPSLEEPMEDESEIEEFYNGLEDEPDVPERAGGAGFGTDGDDQEAINEAISVKQEVTDMNYPSNKS
In the case of B1, the Vmax [1] is reported as 208 AU/min, the Vmax [2] is reported as 522 AU/min and the Vmax [3] is reported as 304 AU/min. It also gave a Vmax [4] of 673 AU/min, a Km [5] of 23.8 µM and a Vmax [6] of 864 AU/min. For the same protein, the Km [7] was 47.7 µM, the Km [8] was 10 µM and the Km [9] was 4.9 µM. For the same protein, the Km [10] was 34.6 µM.
